Reference: ChEMBL document CHEMBL1124697, “A new family of water-soluble, third generation antitumor platinum complexes” (J Med Chem, 1989)
The source made the active and inactive calls.

How the values were obtained:
L1210 [1] = experiment: Percent survivors when compound administered at 50 mg/kg against L1210 cisplatin resistant leukemia cells in BDF1 mice; IA=inactive; assay type: functional, organism-based; set-up: dose 50 mg/kg; conditions: Mus musculus
Summary of the method: (§1)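 BDF1 mice inoculated with P388, L1210 or cisplatin-resistant L1210 leukemia. Compound given ip on days 1, 5 and 9 relative to tumor inoculation, and mice observed for 30 days. Median % increase in life span over controls and % survivors are reported at the optimal dose. Activity requires ILS ≥25%. Toxicity is rated when ILS or body weight is reduced by ≥15%.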

L1210 [2] = experiment: Percent increase in life span when compound administered at 12.5 mg/kg against L1210 leukemia cells in BDF1 mice; assay type: functional, organism-based; set-up: dose 12.5 mg/kg; conditions: Mus musculus
Summary of the method: (§2)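 BDF1 mice bearing P388, L1210 or cisplatin-resistant L1210 leukemia; ip dosing on days 1, 5 and 9 relative to tumor inoculation, 30-day observation. Median % ILS over controls at optimal dose plus % survivors; ≥25% ILS counted as active, ≥15% reduction in ILS or body weight over controls rated toxic.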

Mus musculus = experiment: Tumor weight inhibition against human mammary MX-1 in Athymic mice after 50 mg/kg optimal dose; assay type: functional, organism-based; set-up: dose 50 mg/kg; conditions: at 50 mg/kg
P388 [3] = experiment: Percent survivors when compound administered at 100 mg/kg against P388 leukemia cells in BDF1 mice; assay type: functional, organism-based; set-up: dose 100 mg/kg; conditions: Mus musculus; summary of the method: as §1
L1210 [4] = experiment: Percent increase in life span when compound administered at 50 mg/kg against L1210 cisplatin resistant leukemia cells in BDF1 mice; IA=inactive; assay type: functional, organism-based; set-up: dose 50 mg/kg; conditions: Mus musculus; summary of the method: as §2
Colon 26 [5] = experiment: Percent in life span when compound administered at 50 mg/kg againstColon 26 cells in balb/C mice; assay type: functional, organism-based; set-up: dose 50 mg/kg; conditions: Mus musculus
Summary of the method: (§3)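 Colon 26 tumor in Balb/C mice. Dosing ip on days 1, 5 and 9 after tumor inoculation, with a 30-day observation period. Readouts are median % increase in life span over control mice and % survivors, given at the optimal dose. Activity threshold is ILS ≥25%. A ≥15% drop in ILS or body weight is rated toxic.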

P388 [6] = experiment: Percent increase in life span when compound administered at 100 mg/kg against P388 leukemia cells in BDF1 mice; assay type: functional, organism-based; set-up: dose 100 mg/kg; conditions: Mus musculus; summary of the method: as §2
Colon 26 [7] = experiment: Percent survivors when compound administered at 50 mg/kg againstColon 26 cells in balb/C mice; assay type: functional, organism-based; set-up: dose 50 mg/kg; conditions: Mus musculus; summary of the method: as §3
B16 [8] = experiment: Percent survivors when compound administered at 0.4 mg/kg against B-16 melanoma cells in […] mice; assay type: functional, organism-based; set-up: dose 0.4 mg/kg; conditions: Mus musculus
Summary of the method: (§4)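 Median % increase in life span versus controls and % survivors are recorded at the optimal dose. ILS ≥25% counts as active, and a ≥15% reduction in ILS or body weight counts as toxic.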

B16 [9] = experiment: Percent increase in life span when compound administered at 0.4 mg/kg against B-16 melanoma cells in […] mice; assay type: functional, organism-based; set-up: dose 0.4 mg/kg; conditions: Mus musculus
Summary of the method: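 B-16 melanoma in […] mice; compounds given ip daily on days 1–9 relative to tumor inoculation, animals followed 60 days. Read-out median % increase in life span over controls at optimal dose with % survivors; activity threshold ILS ≥25%; ≥15% reduction in ILS or body weight versus controls rated toxic.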

Colon 26 [10] = experiment: Percent in life span when compound administered at 1 mg/kg againstColon 26 cells in balb/C mice; assay type: functional, organism-based; set-up: dose 1 mg/kg; conditions: Mus musculus
Summary of the method: (§5)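 Colon 26 in Balb/C mice. Test agents given ip on days 1, 5 and 9 relative to tumor inoculation; mice observed 30 days. Median % increase in life span at optimal dose, with % survivors noted; ILS ≥25% over controls required for activity; ILS or body weight reduced ≥15% versus controls rated toxic.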

L1210 [11] = experiment: Percent increase in life span when compound administered at 6.2 mg/kg against L1210 leukemia cells in BDF1 mice; assay type: functional, organism-based; set-up: dose 6.2 mg/kg; conditions: Mus musculus; summary of the method: as §2
Colon 26 [12] = experiment: Percent survivors when compound administered at 1 mg/kg againstColon 26 cells in balb/C mice; assay type: functional, organism-based; set-up: dose 1 mg/kg; conditions: Mus musculus; summary of the method: as §3
P388 [13] = experiment: Percent survivors when compound administered at 6.2 mg/kg against P388 leukemia cells in BDF1 mice; assay type: functional, organism-based; set-up: dose 6.2 mg/kg; conditions: Mus musculus; summary of the method: as §1
P388 [14] = experiment: Percent increase in life span when compound administered at 6.2 mg/kg against P388 leukemia cells in BDF1 mice; assay type: functional, organism-based; set-up: dose 6.2 mg/kg; conditions: Mus musculus; summary of the method: as §2
[15] = Water solubility was determined; assay type: ADME; conditions: buffer
B16 [16] = experiment: Percent increase in life span when compound administered at 12.5 mg/kg against B-16 melanoma cells in […] mice; assay type: functional; conditions: Mus musculus; summary of the method: as §4
L1210 [17] = experiment: Percent survivors when compound administered at 25 mg/kg against L1210 cisplatin resistant leukemia cells in BDF1 mice; assay type: functional, organism-based; set-up: dose 25 mg/kg; conditions: Mus musculus; summary of the method: as §1
L1210 [18] = experiment: Percent survivors when compound administered at 25 mg/kg against L1210 leukemia cells in BDF1 mice; assay type: functional, organism-based; set-up: dose 25 mg/kg; conditions: Mus musculus; summary of the method: as §1
P388 [19] = experiment: Percent increase in life span when compound administered at 25 mg/kg against P388 leukemia cells in BDF1 mice; assay type: functional; conditions: Mus musculus; summary of the method: as §1
P388 [20] = experiment: Percent survivors when compound administered at 25 mg/kg against P388 leukemia cells in BDF1 mice; assay type: functional; conditions: Mus musculus; summary of the method: as §1
L1210 [21] = experiment: Percent increase in life span when compound administered at 25 mg/kg against L1210 cisplatin resistant leukemia cells in BDF1 mice; assay type: functional, organism-based; set-up: dose 25 mg/kg; conditions: Mus musculus; summary of the method: as §2
B16 [22] = experiment: Percent survivors when compound administered at 12.5 mg/kg against B-16 melanoma cells in […] mice; assay type: functional; conditions: Mus musculus; summary of the method: as §4
Colon 26 [23] = experiment: Percent in life span when compound administered at 25 mg/kg against Colon 26 cells in balb/C mice; assay type: functional, organism-based; set-up: dose 25 mg/kg; conditions: Mus musculus; summary of the method: as §5
L1210 [24] = experiment: Percent increase in life span when compound administered at 25 mg/kg against L1210 leukemia cells in BDF1 mice; assay type: functional, organism-based; set-up: dose 25 mg/kg; conditions: Mus musculus; summary of the method: as §2
Colon 26 [25] = experiment: Percent survivors when compound administered at 25 mg/kg against Colon 26 cells in balb/C mice; assay type: functional, organism-based; set-up: dose 25 mg/kg; conditions: Mus musculus; summary of the method: as §3

With CARBOPLATIN the Survivors (L1210 [1]) was “inactive”, the Increase (L1210 [2]) was 35% and the inhibition (Mus musculus) was 90%. For the same substance, the Survivors (P388 [3]) was 6%, the Increase (L1210 [4]) was “inactive” and the Increase (Colon 26 [5]) was 85%. The Increase (P388 [6]) was 144% and the Survivors (Colon 26 [7]) was 17%.
In the case of CISPLATIN, the Survivors (L1210 [1]) is reported as “inactive”, the Survivors (B16 [8]) is reported as 0% and the Increase (B16 [9]) is reported as 36%. The Increase (Colon 26 [10]) was 47%, the Increase (L1210 [11]) was 96% and the Survivors (Colon 26 [12]) was 17%. For the same substance, the Survivors (P388 [13]) was 17%, the Increase (L1210 [4]) was “inactive” and the Increase (P388 [14]) was 140%.
“Platinum:2,4,10,15-Tetraoxa-8,16-diaza-dispiro[5.2.6.2]heptadecane-11,14-dione [listing 1 of 2 here]” showed a Water solubility [15] of 10000 µg/mL.
With “Platinum:2,4,10,15-Tetraoxa-8,16-diaza-dispiro[5.2.6.2]heptadecane-11,14-dione [listing 2 of 2 here]” the Increase (B16 [16]) was 56%, the Survivors (L1210 [17]) was 0% and the Survivors (L1210 [18]) was 1%. It also gave an Increase (P388 [19]) of 120%, a Survivors (P388 [20]) of 1% and an Increase (L1210 [21]) of 44%. For the same substance, the Survivors (B16 [22]) was 0%, the Increase (Colon 26 [23]) was 46% and the Increase (L1210 [24]) was 110%. The Survivors (Colon 26 [25]) was 0%.
With “Platinum:3,3-Dichloro-8,15-dioxa-2,4-diaza-dispiro[5.2.5.2]hexadecane” the Water solubility [15] was 200 µg/mL.
In the case of “Platinum:8,8-Dichloro-1,3-dioxa-7,9-diaza-spiro[4.5]decane”, the Water solubility [15] is reported as less than 200 µg/mL.
